Each structure is given as a SMILES string. In brackets after ≈: the same amount, converted by molar mass.

The values that follow come from ChEMBL document CHEMBL1156126, “Synthesis of some new pyrazolo[3,4-d]pyrimidine derivatives of expected anticancer and radioprotective activity” (Eur J Med Chem, 2010).

Experiment [1] in a line: Antitumor activity against mouse EAC assessed as non viable cells at 100 ug/ml after 2 hrs by trypan blue exclusion assay. The class given is functional, Ehrlich. The essentials:
(§1)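 EAC cells aspirated from ascitic fluid of preinoculated mice (line maintained by weekly i.p. transplantation), suspended in saline at 2.5×10⁶/ml. Compounds dissolved in DMSO:saline 0.7:0.3 at 1, 0.75, 0.5, 0.25 mg/ml stocks; 0.1 ml added to 0.8 ml saline plus 0.1 ml cells. Incubation 37 °C, 2 h; non-viable cells counted by trypan blue exclusion. IC50 taken from survival-versus-concentration curve.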

Experiment [2] in a line: Antitumor activity against mouse EAC assessed as non viable cells at 75 ug/ml after 2 hrs by trypan blue exclusion assay. In kind it is functional, Ehrlich. The essentials:
as §1

Experiment [3] in a line: Antitumor activity against mouse EAC assessed as non viable cells at 50 ug/ml after 2 hrs by trypan blue exclusion assay. The class given is functional, Ehrlich. The essentials: as §1
A short description of experiment [4]: Antitumor activity against mouse EAC assessed as non viable cells at 25 ug/ml after 2 hrs by trypan blue exclusion assay. In kind it is functional, Ehrlich. A digest of the protocol: as §1
Experiment [5] is described as follows: Antitumor activity against mouse EAC after 2 hrs by trypan blue exclusion assay. The class given is functional, cell-based. The settings on record: Ehrlich. The essentials: as §1
Experiment [6] has as its system Mus musculus. As to the kind of experiment: Radioprotective activity in 6Gy gamma irradiated Swiss albino mouse assessed as reduction in gamma irradiation-inhibited blood glutathione content at 150 mg/kg, ip administered as 3 doses in alternative days up to 7 days pretreated 30 mins before gamma-irradiation relative to control. In kind it is functional. On the set-up: scale not given: the % may be the effect or the level left. The settings on record: route intraperitoneal.

Experiment [7] relates to Mus musculus. As to the kind of experiment: Radioprotective activity in 6 Gy gamma irradiated Swiss albino mouse assessed as change blood superoxide dismutase activity at 150 mg/kg, ip administered as 3 doses in alternative days up to 7 days relative to control. In kind it is functional. The settings on record: route intraperitoneal.
Experiment [8] has as its system Mus musculus. As to the kind of experiment: Radioprotective activity in 6 Gy gamma irradiated Swiss albino mouse assessed as change in gamma irradiation-induced blood superoxide dismutase activity at 150 mg/kg, ip administered as 3 doses in alternative days up to 7 days pretreated 30 mins before gamma-irradiation relative to control. The class given is functional. The settings on record: route intraperitoneal.

The subject of experiment [9] is Mus musculus. As to the kind of experiment: Radioprotective activity in 6Gy gamma irradiated Swiss albino mouse assessed as reduction in lipid peroxidation at 150 mg/kg, ip administered as 3 doses in alternative days up to 7 days relative to control. The class given is functional. Further details: scale not given: the % may be the effect or the level left. The settings on record: route intraperitoneal.

Experiment [10] concerns Mus musculus. As to the kind of experiment: Radioprotective activity in 6Gy gamma irradiated Swiss albino mouse assessed as reduction in gamma irradiation-induced lipid peroxidation at 150 mg/kg, ip administered as 3 doses in alternative days up to 7 days pretreated 30 mins before gamma-irradiation relative to control. The class given is functional. On the set-up: scale not given: the % may be the effect or the level left. The settings on record: route intraperitoneal.

The subject of experiment [11] is Mus musculus. As to the kind of experiment: Radioprotective activity in 6Gy gamma irradiated Swiss albino mouse assessed as survival at 150 mg/kg, ip administered as 3 doses in alternative days up to 7 days relative to control. The class given is functional. The settings on record: route intraperitoneal. A digest of the protocol: (§2)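 Female Swiss albino mice (25–30 g), 10 per group. Test agent was suspended in carboxymethylcellulose and given ip every other day, 3 injections over 7 days, each 30 min before whole-body gamma irradiation (Cs-137, 6 Gy, 0.86 Gy/min). Groups were untreated, CMC, radiation-only and drug-only. Survival is the percentage of animals alive 7 days after the radiation dose.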

Experiment [12] concerns Mus musculus. As to the kind of experiment: Radioprotective activity in 6Gy gamma irradiated Swiss albino mouse assessed as […] at 150 mg/kg, ip administered as 3 doses in alternative days up to 7 days pretreated 30 mins before gamma-irradiation relative to control. In kind it is functional. The settings on record: route intraperitoneal. The essentials: as §2

Experiment [13] deals with Mus musculus. As to the kind of experiment: Radioprotective activity in 6Gy gamma irradiated Swiss albino mouse assessed as increase in blood glutathione content at 150 mg/kg, ip administered as 3 doses in alternative days up to 7 days relative to control. The settings on record: route intraperitoneal.

Take `Nn1c(=O)[nH]c2c(cnn2-c2ccccc2)c1=O`: the Activity in experiment [1] was 50%; in [2], 30%; in experiment [3] it was 20%; in experiment [4], 10%. Besides, in [5], the IC50 was determined as 100 µg/mL (≈ 411 µM).
For `O=c1c2cnn(-c3ccccc3)c2ncn1Cc1ccccc1` the same measures were 80%, 20%, 10%, 10% and 90 µg/mL (≈ 298 µM).
Turning to `Nn1cnc2c(cnn2-c2ccccc2)c1=S`, the Activity is 10% in experiment [1]; 10% in [2]; 10% in [3]; 10% in experiment [4]; 9.63% in the experiment on Mus musculus [6]; -2.04% in the experiment on Mus musculus [7]. For the same compound, the Activity in the experiment on Mus musculus [8] was -9.3%; with Mus musculus [9], 5.33%; in the experiment with Mus musculus [10], -6.19%; in the experiment on Mus musculus [11], 100%; with Mus musculus [12], 100%; in the experiment on Mus musculus [13], 4.95%. For the same compound, the half-maximal inhibitory concentration (IC50) in experiment [5] was over 100 µg/mL.
Turning to `O=c1c2cnn(-c3ccccc3)c2nc2ocnn12`, the Activity is given as 0% in [1], 0% in experiment [2], 0% in [3] and 10% in experiment [4]. In addition, the IC50 in experiment [5] was over 100 µg/mL.
Turning to `O=c1c2cnn(-c3ccccc3)c2nc2[nH]c3ccccc3n12`, the Activity in experiment [1] stood at 0%; in [2], 0%; in [3] it was 0%; in experiment [4], 10%. Besides, the IC50 in [5] is over 100 µg/mL.
Consider `S=c1nc2c3cnn(-c4ccccc4)c3ncn2[nH]1`, for which the Activity is recorded as 30% in experiment [1], 10% in [2], 10% in [3] and 10% in experiment [4]. The same compound had a concentration for half-maximal inhibition (IC50) in [5] of over 100 µg/mL.
Take `O=C1/C(=C/c2ccccc2)N=C(c2ccccc2)N1n1cnc2c(cnn2-c2ccccc2)c1=O`: the Activity is 0% in experiment [1], 0% in experiment [2], 0% in experiment [3] and 10% in experiment [4]. The IC50 in experiment [5] is over 100 µg/mL.
On to `O=c1oc2nc3c(cnn3-c3ccccc3)c(=O)n2c2ccccc12`, for which the Activity worked out at 30% in [1], 30% in experiment [2], 10% in experiment [3] and 10% in experiment [4]. The IC50 in experiment [5] was over 100 µg/mL.
For `CSC(=NS(=O)(=O)c1ccc(Nc2nn3c(=O)c4cnn(-c5ccccc5)c4nc3o2)cc1)SC`, the Activity in [1] is on record as 20%; in [2], 10%; in experiment [3] it was 10%; in [4], 10%. In [5], this compound yielded a half-maximal inhibitory concentration (IC50) of over 100 µg/mL.
As for `COc1cccc2c1C(=O)c1c(O)c3c(c(O)c1C2=O)C[C@@](O)(C(=O)CO)C[C@@H]3O[C@H]1C[C@H](N)[C@H](O)[C@H](C)O1` [DOXORUBICIN], the Activity in experiment [1] amounted to 100%; in experiment [2], 75%; in experiment [3], 55%; in experiment [4] it was 20%. Besides, the IC50 in experiment [5] is 52 µg/mL (≈ 95.7 µM).

Usually IC50 stands for the midpoint of a concentration-inhibition curve.
